Reference: ChEMBL document CHEMBL4725345, “DFG-1 Residue Controls Inhibitor Binding Mode and Affinity, Providing a Basis for Rational Design of Kinase Inhibitor Selectivity” (J Med Chem, 2020)
Blank lines part the entries; values can stand above or below the molecule they belong to.

Assays:
[1] = target: Serine/threonine-protein kinase pim-3 (Homo sapiens) (UniProt Q86V86); assay: Binding affinity to PIM3 (unknown origin) assessed as change in melting temperature at 10 uM incubated for 10 mins using SYPRO orange dye by RT-PCR-based fluorescence assay
How it was run: (§1)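 Recombinant kinase domain at 2 μM in 10 mM HEPES pH 7.5, 500 mM NaCl, mixed with 10 μM inhibitor for 10 min at room temperature; SYPRO orange added at 1:1000; temperature-dependent unfolding fluorescence read on a real-time PCR instrument; Tm shift derived by a previously described method.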

[2] = target: T1, Dual specificity protein kinase CLK1 (Homo sapiens, UniProt P49759); details: dose 10.0 µM, time 10.0 min
Target sequence in this assay (P49759 whole entry, looked up, canonical isoform): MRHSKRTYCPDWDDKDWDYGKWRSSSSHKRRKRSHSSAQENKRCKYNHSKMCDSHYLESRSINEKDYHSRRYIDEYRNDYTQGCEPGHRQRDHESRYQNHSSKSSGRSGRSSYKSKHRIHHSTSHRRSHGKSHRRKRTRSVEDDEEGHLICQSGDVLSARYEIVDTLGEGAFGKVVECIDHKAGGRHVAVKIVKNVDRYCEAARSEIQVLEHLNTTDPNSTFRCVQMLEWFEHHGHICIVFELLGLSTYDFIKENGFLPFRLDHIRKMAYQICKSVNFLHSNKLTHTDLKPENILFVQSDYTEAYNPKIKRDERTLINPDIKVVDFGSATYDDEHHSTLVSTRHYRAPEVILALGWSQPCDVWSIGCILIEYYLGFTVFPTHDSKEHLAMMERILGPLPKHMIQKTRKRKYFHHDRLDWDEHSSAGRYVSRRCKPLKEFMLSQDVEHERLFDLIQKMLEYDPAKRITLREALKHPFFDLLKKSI

[3] = target: Casein kinase I isoform epsilon (Homo sapiens) (UniProt P49674); assay: Binding affinity to CSNK1E (unknown origin) assessed as change in melting temperature at 10 uM incubated for 10 mins using SYPRO orange dye by RT-PCR-based fluorescence assay; how it was run: as §1
Casein kinase I isoform epsilon (Homo sapiens), sequence (P49674 whole entry, looked up, canonical isoform): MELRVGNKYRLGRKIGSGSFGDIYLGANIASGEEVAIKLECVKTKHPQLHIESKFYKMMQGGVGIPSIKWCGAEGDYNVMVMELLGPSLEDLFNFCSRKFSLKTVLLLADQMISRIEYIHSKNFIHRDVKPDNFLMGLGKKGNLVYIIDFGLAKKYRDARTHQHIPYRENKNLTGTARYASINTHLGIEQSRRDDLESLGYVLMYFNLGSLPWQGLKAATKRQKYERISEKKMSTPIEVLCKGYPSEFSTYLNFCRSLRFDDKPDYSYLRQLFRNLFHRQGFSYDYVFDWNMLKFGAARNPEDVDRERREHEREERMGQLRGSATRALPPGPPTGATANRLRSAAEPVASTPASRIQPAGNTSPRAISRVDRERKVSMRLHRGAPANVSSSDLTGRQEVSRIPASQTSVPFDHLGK

[4] = Inhibition of recombinant CLK3 A319V mutant (unknown origin) using Ac-ERMRPRKRQGSVdP(Sox)G-NH2 as substrate after 5 mins by Omnia Kinase Assay; parameters: species or system Homo sapiens
[5] = target: T2, Dual specificity protein kinase CLK3 (Homo sapiens, UniProt P49761); details: dose 10.0 µM, time 10.0 min
Target sequence in this assay (P49761 whole entry, looked up): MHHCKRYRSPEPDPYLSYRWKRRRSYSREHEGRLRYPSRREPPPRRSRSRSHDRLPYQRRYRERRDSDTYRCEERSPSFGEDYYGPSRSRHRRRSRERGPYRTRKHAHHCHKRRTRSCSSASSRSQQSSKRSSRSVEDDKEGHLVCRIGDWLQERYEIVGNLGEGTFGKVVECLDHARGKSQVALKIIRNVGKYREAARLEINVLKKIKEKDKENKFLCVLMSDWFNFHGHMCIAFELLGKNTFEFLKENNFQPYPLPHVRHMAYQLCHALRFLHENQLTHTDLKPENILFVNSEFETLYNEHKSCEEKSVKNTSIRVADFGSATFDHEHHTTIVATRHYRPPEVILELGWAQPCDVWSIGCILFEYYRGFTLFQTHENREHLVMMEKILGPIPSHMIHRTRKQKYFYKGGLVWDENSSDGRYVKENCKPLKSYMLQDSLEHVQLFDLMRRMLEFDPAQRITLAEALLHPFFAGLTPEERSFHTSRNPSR

[6] = target: T3, Dual specificity protein kinase CLK4 (Homo sapiens, UniProt Q9HAZ1); details: dose 10.0 µM, time 10.0 min
Target sequence in this assay (Q9HAZ1 whole entry, looked up): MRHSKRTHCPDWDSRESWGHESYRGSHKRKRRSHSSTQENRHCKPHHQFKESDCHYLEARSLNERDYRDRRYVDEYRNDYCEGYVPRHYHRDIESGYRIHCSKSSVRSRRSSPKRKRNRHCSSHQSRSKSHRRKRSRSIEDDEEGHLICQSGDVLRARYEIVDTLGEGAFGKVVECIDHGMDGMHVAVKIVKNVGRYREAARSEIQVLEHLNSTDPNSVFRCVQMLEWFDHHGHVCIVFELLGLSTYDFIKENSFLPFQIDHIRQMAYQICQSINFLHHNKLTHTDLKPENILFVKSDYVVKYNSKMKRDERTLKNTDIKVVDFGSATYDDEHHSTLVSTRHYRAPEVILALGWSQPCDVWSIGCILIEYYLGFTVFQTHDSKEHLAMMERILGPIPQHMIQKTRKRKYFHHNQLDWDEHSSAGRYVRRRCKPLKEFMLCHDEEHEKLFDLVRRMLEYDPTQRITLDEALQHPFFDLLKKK

[7] = target: T4, Dual specificity tyrosine-phosphorylation-regulated kinase 2 (Homo sapiens) (UniProt Q92630); assay: Binding affinity to DYRK2 (unknown origin) assessed as change in melting temperature at 10 uM incubated for 10 mins using SYPRO orange dye by RT-PCR-based fluorescence assay; how it was run: as §1
T4 sequence (whole entry): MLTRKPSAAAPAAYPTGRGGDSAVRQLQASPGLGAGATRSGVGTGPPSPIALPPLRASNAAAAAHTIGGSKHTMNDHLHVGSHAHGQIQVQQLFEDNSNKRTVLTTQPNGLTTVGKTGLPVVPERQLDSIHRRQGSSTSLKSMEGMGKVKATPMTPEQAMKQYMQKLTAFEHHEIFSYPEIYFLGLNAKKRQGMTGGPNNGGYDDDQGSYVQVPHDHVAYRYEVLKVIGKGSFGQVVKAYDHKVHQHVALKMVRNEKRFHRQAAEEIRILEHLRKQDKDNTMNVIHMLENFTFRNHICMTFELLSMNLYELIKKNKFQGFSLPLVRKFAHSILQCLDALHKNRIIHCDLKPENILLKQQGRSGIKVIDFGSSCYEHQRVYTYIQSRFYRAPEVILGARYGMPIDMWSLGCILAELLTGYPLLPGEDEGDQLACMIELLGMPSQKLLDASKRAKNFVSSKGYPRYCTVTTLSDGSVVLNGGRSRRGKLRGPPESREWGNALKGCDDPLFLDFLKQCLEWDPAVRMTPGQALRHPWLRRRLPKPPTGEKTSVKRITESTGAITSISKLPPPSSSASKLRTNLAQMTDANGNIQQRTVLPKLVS

[8] = target: T5, Dual specificity tyrosine-phosphorylation-regulated kinase 1A (Homo sapiens, UniProt Q13627); details: dose 10.0 µM, time 10.0 min
[9] = target: Dual specificity protein kinase CLK2 (Homo sapiens) (UniProt P49760); details: dose 10.0 µM, time 10.0 min
Dual specificity protein kinase CLK2 (Homo sapiens), sequence (P49760 whole entry, looked up): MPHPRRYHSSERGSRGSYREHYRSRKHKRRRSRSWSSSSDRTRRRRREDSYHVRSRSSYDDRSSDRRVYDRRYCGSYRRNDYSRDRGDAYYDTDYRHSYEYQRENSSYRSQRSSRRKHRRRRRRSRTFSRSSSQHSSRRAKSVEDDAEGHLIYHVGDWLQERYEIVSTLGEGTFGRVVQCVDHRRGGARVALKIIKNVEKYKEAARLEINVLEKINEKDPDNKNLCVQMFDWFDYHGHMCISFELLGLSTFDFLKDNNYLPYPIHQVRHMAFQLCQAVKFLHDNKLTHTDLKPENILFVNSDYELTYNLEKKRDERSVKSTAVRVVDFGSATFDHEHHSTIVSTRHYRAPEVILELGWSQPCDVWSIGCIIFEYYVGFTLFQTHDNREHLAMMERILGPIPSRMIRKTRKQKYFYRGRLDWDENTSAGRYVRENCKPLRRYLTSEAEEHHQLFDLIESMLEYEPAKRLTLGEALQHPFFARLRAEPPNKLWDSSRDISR

[10] = target: Serine/threonine-protein kinase pim-1 (Homo sapiens) (UniProt P11309); assay: Binding affinity to PIM1 (unknown origin) assessed as change in melting temperature at 10 uM incubated for 10 mins using SYPRO orange dye by RT-PCR-based fluorescence assay
Homo sapiens [11] = species: Homo sapiens; assay: Binding affinity to CLK1 V324A mutant (unknown origin) assessed as change in melting temperature at 10 uM incubated for 10 mins using SYPRO orange dye by RT-PCR-based fluorescence assay; how it was run: as §1
Homo sapiens [12] = species: Homo sapiens; assay: Selectivity ratio of Ki for CLK1 V324A mutant (unknown origin) expressed in HEK293 cells to Ki for wild type CLK1 (unknown origin); type: cell-based
How it was run: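 Full-length CLK1 wild type and V324A, NanoLuc-fused (N-terminal for WT, C-terminal for mutant), transfected into HEK293T cells and expressed for 20 h at 37 °C, 5% CO2. Cells in Opti-MEM were incubated 2 h with serially varied inhibitor plus 1 μM Tracer K5. BRET was read at 450/610 nm, and mBU was fitted to give IC50. […] Biological duplicates; mutant/WT Ki ratio.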

Homo sapiens [13] = species: Homo sapiens; assay: Binding affinity to CLK3 A319V mutant (unknown origin) assessed as change in melting temperature at 10 uM incubated for 10 mins using SYPRO orange dye by RT-PCR-based fluorescence assay; how it was run: as §1
[14] = target: Serine/threonine-protein kinase 17B (Homo sapiens) (UniProt O94768); assay: Binding affinity to DRAK2 (unknown origin) assessed as change in melting temperature at 10 uM incubated for 10 mins using SYPRO orange dye by RT-PCR-based fluorescence assay; how it was run: as §1
Serine/threonine-protein kinase 17B (Homo sapiens), sequence (O94768 whole entry): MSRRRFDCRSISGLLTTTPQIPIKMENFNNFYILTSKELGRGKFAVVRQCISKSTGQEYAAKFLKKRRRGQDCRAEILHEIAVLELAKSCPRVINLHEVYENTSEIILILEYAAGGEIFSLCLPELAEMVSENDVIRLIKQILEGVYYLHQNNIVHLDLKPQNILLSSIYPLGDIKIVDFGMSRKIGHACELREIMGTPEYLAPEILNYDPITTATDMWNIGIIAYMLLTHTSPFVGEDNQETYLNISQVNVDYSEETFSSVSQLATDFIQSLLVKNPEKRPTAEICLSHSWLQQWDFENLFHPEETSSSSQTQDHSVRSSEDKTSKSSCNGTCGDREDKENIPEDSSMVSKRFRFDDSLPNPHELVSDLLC

[15] = target: Homeodomain-interacting protein kinase 1 (Homo sapiens, UniProt Q86Z02); assay: Inhibition of human HIPK1 by radiometric assay
[16] = target: Homeodomain-interacting protein kinase 2 (Homo sapiens, UniProt Q9H2X6); assay: Inhibition of human HIPK2 by radiometric assay
Homeodomain-interacting protein kinase 2, sequence (Q9H2X6 whole entry): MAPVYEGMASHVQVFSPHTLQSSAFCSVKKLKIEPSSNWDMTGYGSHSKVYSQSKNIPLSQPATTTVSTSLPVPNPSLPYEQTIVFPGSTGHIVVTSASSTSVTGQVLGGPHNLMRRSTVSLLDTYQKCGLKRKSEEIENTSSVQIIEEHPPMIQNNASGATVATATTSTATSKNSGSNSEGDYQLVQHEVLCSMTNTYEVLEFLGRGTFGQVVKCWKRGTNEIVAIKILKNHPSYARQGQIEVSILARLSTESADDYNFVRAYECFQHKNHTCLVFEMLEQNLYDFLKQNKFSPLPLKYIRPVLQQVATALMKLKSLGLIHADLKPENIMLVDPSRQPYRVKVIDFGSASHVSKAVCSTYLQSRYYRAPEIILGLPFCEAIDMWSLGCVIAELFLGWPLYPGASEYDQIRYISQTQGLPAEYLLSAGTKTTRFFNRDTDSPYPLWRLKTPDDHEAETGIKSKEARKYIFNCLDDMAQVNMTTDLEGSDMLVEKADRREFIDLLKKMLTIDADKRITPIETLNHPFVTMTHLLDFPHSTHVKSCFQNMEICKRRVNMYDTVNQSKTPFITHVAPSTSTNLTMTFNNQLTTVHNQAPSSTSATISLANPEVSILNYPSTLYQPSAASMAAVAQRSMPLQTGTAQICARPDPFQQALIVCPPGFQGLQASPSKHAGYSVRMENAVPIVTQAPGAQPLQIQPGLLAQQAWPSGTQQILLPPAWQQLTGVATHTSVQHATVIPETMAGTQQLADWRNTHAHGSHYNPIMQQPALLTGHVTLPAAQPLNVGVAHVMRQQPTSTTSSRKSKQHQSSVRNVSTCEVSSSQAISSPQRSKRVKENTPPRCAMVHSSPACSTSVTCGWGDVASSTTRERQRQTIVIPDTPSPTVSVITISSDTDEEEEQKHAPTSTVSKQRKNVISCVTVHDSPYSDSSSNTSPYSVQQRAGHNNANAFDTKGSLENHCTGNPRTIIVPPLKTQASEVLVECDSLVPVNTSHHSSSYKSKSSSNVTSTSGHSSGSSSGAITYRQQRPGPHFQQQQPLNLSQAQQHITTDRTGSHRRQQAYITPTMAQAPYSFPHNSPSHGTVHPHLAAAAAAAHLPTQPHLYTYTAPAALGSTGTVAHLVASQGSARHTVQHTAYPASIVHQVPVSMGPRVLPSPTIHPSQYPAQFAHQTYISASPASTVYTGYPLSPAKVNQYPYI

[17] = target: Dual specificity tyrosine-phosphorylation-regulated kinase 2 (Homo sapiens, UniProt Q92630); assay: Inhibition of human DYRK2 by radiometric assay
[18] = target: High affinity nerve growth factor receptor (Homo sapiens) (UniProt P04629); assay: Inhibition of human TrkA assessed as residual activity at 1 uM relative to control
[19] = target: Interleukin-1 receptor-associated kinase 4 (Homo sapiens) (UniProt Q9NWZ3); assay: Inhibition of human IRAK4 assessed as residual activity at 1 uM relative to control
[20] = target: Homeodomain-interacting protein kinase 3 (Homo sapiens, UniProt Q9H422); assay: Inhibition of human HIPK3 by radiometric assay
[21] = target: Glycogen synthase kinase-3 beta (Homo sapiens) (UniProt P49841); assay: Inhibition of human GSK3B assessed as residual activity at 1 uM relative to control
[22] = target: T6, Serine/threonine-protein kinase haspin (Homo sapiens) (UniProt Q8TF76); assay: Inhibition of human Haspin assessed as residual activity at 1 uM relative to control
T6 sequence (whole entry): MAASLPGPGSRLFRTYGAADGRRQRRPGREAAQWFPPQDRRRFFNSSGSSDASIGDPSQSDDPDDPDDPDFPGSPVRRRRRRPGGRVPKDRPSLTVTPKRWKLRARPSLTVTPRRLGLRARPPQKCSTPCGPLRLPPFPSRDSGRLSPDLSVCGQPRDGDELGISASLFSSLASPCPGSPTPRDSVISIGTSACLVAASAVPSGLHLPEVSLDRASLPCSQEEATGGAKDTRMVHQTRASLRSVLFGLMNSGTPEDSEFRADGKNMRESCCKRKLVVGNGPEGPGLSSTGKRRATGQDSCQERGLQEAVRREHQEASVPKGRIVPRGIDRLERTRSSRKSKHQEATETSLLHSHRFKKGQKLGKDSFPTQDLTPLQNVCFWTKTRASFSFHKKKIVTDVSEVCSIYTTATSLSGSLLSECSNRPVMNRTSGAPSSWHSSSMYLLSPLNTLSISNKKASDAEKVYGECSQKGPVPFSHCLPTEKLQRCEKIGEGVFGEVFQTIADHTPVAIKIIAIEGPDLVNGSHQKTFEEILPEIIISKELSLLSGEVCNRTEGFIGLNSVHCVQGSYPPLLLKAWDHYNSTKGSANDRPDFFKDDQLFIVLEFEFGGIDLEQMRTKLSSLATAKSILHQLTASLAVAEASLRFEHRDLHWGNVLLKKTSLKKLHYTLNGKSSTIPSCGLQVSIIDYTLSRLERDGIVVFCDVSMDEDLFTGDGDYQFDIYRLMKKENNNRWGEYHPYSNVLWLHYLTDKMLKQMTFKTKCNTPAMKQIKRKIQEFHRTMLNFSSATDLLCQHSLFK

[23] = target: T5, Dual specificity tyrosine-phosphorylation-regulated kinase 1A; assay: Inhibition of DYRK1A (unknown origin) by radiometric assay
[24] = target: T3, Dual specificity protein kinase CLK4; assay: Inhibition of human CLK4 by radiometric assay
Target sequence in this assay (Q9HAZ1 whole entry): as the sequence (Q9HAZ1 whole entry, looked up) above

[25] = target: Serine/threonine-protein kinase 33 (Homo sapiens) (UniProt Q9BYT3); assay: Binding affinity to STK33 (unknown origin) assessed as change in melting temperature at 10 uM incubated for 10 mins using SYPRO orange dye by RT-PCR-based fluorescence assay; how it was run: as §1
[26] = target: cGMP-dependent protein kinase 1 (Homo sapiens) (UniProt Q13976); details: dose 10.0 µM, time 10.0 min
cGMP-dependent protein kinase 1 (Homo sapiens), sequence (Q13976 whole entry): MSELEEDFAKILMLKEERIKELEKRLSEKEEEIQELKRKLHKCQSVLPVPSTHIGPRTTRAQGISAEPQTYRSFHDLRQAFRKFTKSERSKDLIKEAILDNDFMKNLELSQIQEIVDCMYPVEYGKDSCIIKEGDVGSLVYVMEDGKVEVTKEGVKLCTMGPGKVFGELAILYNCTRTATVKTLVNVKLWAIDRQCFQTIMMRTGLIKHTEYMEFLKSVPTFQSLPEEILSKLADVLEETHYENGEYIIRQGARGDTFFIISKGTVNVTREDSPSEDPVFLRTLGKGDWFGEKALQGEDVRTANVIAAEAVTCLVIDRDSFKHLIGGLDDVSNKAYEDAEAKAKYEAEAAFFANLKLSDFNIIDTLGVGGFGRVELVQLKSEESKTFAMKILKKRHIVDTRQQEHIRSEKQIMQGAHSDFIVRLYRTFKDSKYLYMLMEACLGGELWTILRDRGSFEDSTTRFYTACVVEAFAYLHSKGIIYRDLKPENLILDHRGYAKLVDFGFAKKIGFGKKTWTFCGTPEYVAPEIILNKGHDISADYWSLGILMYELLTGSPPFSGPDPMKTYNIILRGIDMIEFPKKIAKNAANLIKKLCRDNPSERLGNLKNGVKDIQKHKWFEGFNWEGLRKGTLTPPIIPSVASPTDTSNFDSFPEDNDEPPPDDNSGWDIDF

[27] = target: cAMP-dependent protein kinase catalytic subunit PRKX (Homo sapiens) (UniProt P51817); assay: Binding affinity to PRKX (unknown origin) assessed as change in melting temperature at 10 uM incubated for 10 mins using SYPRO orange dye by RT-PCR-based fluorescence assay; how it was run: as §1
[28] = target: Serine/threonine-protein kinase 17A (Homo sapiens) (UniProt Q9UEE5); assay: Binding affinity to DRAK1 (unknown origin) assessed as change in melting temperature at 10 uM incubated for 10 mins using SYPRO orange dye by RT-PCR-based fluorescence assay; how it was run: as §1
[29] = target: Tyrosine-protein kinase Fes/Fps (Homo sapiens) (UniProt P07332); assay: Binding affinity to FES (unknown origin) assessed as change in melting temperature at 10 uM incubated for 10 mins using SYPRO orange dye by RT-PCR-based fluorescence assay; how it was run: as §1
[30] = target: T6, Serine/threonine-protein kinase haspin (Homo sapiens); assay: Binding affinity to haspin (unknown origin) assessed as change in melting temperature at 10 uM incubated for 10 mins using SYPRO orange dye by RT-PCR-based fluorescence assay; how it was run: as §1
[31] = target: T1, Dual specificity protein kinase CLK1; assay: Inhibition of full length wild type CLK1 (unknown origin) expressed in HEK293 cells incubated for 2 hrs followed by NanoBRET NanoGlo Substrate addition by NanoBRET assay; type: cell-based
[32] = target: T2, Dual specificity protein kinase CLK3; assay: Inhibition of recombinant CLK3 (unknown origin) using Ac-ERMRPRKRQGSVdP(Sox)G-NH2 as substrate after 5 mins by Omnia Kinase Assay
[33] = target: Casein kinase II subunit alpha' (Homo sapiens) (UniProt P19784); assay: Binding affinity to CK2A2 (unknown origin) assessed as change in melting temperature at 10 uM incubated for 10 mins using SYPRO orange dye by RT-PCR-based fluorescence assay; how it was run: as §1
[34] = Inhibition of CLK1 V324A mutant (unknown origin) expressed in HEK293 cells incubated for 2 hrs followed by NanoBRET NanoGlo Substrate addition by NanoBRET assay; type: cell-based, Homo sapiens

ΔTm [1]: > 4 °C | ΔTm [2]: > 6 °C | ΔTm [3]: > 4 °C | Ki [4]: 320 nM | ΔTm [5]: 3 °C | ΔTm [6]: > 6 °C | ΔTm [7]: > 6 °C | ΔTm [8]: > 6 °C | ΔTm [9]: > 4 °C | ΔTm [10]: > 4 °C
Compound: CCN1/C(=C\C(C)=O)Sc2ccc(OC)cc21

ΔTm [1]: > 4 °C | ΔTm [2]: > 6 °C | ΔTm [14]: > 6 °C | ΔTm [7]: > 6 °C | ΔTm [9]: > 6 °C
Compound: Nc1nccc(-c2ccc3noc(-c4ccc(Cl)cc4)c3c2)n1

ΔTm [25]: > 4 °C | ΔTm [26]: > 6 °C | ΔTm [27]: > 4 °C | ΔTm [28]: > 4 °C | ΔTm [29]: > 4 °C | Ki [4]: 850 nM | ΔTm [5]: 1.4 °C | ΔTm [30]: > 4 °C | Ki [31]: 140 nM | ΔTm [6]: > 4 °C | ΔTm [9]: 3.5 °C | Ki [32]: 26900 nM | ΔTm [33]: > 4 °C
Compound: Cn1c2c(c3ccc(Cl)c(Cl)c31)C(C#N)C1(CCNCC1)NC2=O (stereo unspecified)
Ratio Ki (Homo sapiens [12]): 20.6 | Ki [34]: 2810 nM

ΔTm [2]: 9.8 °C | ΔTm [5]: 2.3 °C | ΔTm [6]: 10.1 °C | ΔTm [9]: 4.9 °C
Compound: O=C1NCc2ccc3c(-c4cccc(Cl)c4)c[nH]c3c21

More lines, now with the values behind:

Compound: CCOc1ccc2c(-c3ccnc(Nc4cc(OC)cc(C(F)(F)F)c4)n3)cnn2n1
ΔTm (Homo sapiens [11]): 2.5 °C | ΔTm [2]: 9 °C | Ratio Ki (Homo sapiens [12]): 9 | ΔTm (Homo sapiens [13]): 5.5 °C | ΔTm [5]: 2 °C | ΔTm [6]: 9 °C | ΔTm [9]: 8.4 °C

Compound: COC(=N)c1nc2ccc3ncnc(Nc4ccc(OC)cc4F)c3c2s1
ΔTm (Homo sapiens [11]): 3.8 °C | ΔTm [2]: 10.3 °C | ΔTm (Homo sapiens [13]): 9.2 °C | ΔTm [5]: 3.4 °C | ΔTm [6]: 9.6 °C | ΔTm [9]: 7 °C

Compound: CCOC(=O)c1c(/C(C#N)=C/N)c2ccc(Cl)c(Cl)c2n1C
Ratio Ki (Homo sapiens [12]): 9

Compound: Cn1cc(-c2ccc3occ(-c4cccc(Oc5ccccc5)c4)c3n2)cn1
ΔTm [2]: 12.3 °C | ΔTm [5]: 4.8 °C | ΔTm [9]: 8.3 °C

Compound: Cn1cc(-c2ccc3occ(-c4cccc(-c5ccncc5)c4)c3n2)cn1
IC50 [15]: 187 nM | IC50 [16]: 29 nM | IC50 [17]: 1310 nM | Activity [18]: < 50% | Activity [19]: < 50% | IC50 [20]: 159 nM | Activity [21]: < 50% | Activity [22]: < 50% | IC50 [23]: 213 nM | IC50 [24]: 12 nM
